Most compounds without a hit are left out; they make up all but 2.3% or so of the library.
Diaphorase act: diaphorase activation or chemical reduction counter-screen | activation factor at 20 µM | 0.005% of 190,000 active | Diaphorase/resazurin coupled assay, resorufin fluorescence, 16 min; active compounds read high; 1 = vehicle wells, 0 = NADH-free wells;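 active = diaphorase activity raised at least twofold by the compound at 20 µM; inactive = activation factor below 2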
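System – purified diaphorase enzyme from Clostridium kluyveri · Input – enzyme 0.07 U/mL final · Also added – final NADH 0.114 mM, resazurin 0.1 mM · Measured by – fluorescence of resorufin, 544 nm excitation, 590 nm emission · Timing – 16 min enzyme reaction, ambient temperature · Measure – resorufin increase flagging diaphorase activators or reducers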
FLuc inh counter: inhibits firefly luciferase, flagging false hits in luciferase inhibition screens; 1.5% of 200,000 active; AID 1006; ATPLite firefly luciferase biochemical luminescence, 10 min; inhibition, % at 10 µM;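 active = inhibition above about 50% when tested at 10 µM, limit read from the data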
Target sequence (P08659 whole entry, looked up): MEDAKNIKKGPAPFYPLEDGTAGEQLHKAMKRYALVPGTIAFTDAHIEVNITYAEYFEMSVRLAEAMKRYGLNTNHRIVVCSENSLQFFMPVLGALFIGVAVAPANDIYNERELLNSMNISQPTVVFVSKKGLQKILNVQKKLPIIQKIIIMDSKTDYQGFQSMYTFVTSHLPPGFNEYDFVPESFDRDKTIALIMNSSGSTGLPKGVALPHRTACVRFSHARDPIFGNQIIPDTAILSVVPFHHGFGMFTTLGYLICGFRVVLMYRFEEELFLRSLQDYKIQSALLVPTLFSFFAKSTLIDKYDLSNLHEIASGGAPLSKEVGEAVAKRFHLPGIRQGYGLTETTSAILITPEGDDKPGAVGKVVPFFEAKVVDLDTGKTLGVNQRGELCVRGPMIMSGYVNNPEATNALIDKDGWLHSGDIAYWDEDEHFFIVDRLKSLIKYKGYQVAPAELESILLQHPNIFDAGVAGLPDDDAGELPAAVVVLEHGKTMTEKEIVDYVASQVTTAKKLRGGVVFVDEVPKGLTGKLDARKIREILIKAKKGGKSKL
G6PDH counter: inhibits Leuconostoc G6PDH, flagging false hits in G6PDH-based assays. inhibition, % at 5 µM. Purified L. mesenteroides G6PDH, diaphorase/resazurin coupled fluorescence, 45 min. AID 1020. 0.12% of 200,000 active; in the data active = inhibition above about 50%
FLuc act counter: firefly luciferase counter-screen for stimulation assays. P08659. ATPlite luciferase biochemical, luminescence, 10 min; 0 = ATP-free wells, 1 = DMSO control. activation factor at 10 µM. 200,000 tested, under 10 active. AID 1027;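 active = luciferase activation factor, scaled between plate controls, of at least 2 with compound at 10 µM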
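Assay system – cell-free luciferase reagent · Medium – PBS-based ATP solution · Dosing – test compounds dosed from 2 mM stocks in 100% DMSO · Timing – 10 min, room temperature · Technique – light output (luminescence) · Measure – luminescence gain marking luciferase activators · Controls – No-ATP low control, compound-free enzyme-plus-ATP high control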
Diaph inh CS: counter-screen for diaphorase-based assays: diaphorase inhibitors and chemical oxidizers; 0.69% of 190,000 active; diaphorase resazurin-to-resorufin fluorescence, NADH, 16 min; bacterial (C. kluyveri) enzyme, not human; inhibition, % at 20 µM;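 active = primary screen inhibition at 20 µM above a set limit, cut at about 50% in these data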
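System: Diaphorase enzyme from Clostridium kluyveri | Amount: Enzyme working solution with 0.14 U/mL diaphorase | Benchmarks: No-NADH positive control and DMSO neutral control | Signal: Fluorescence of resorufin formed from resazurin, Ex 544/Em 590 nm | Schedule: 16-min room-temperature incubation before reading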
A number is an active result; - = inactive.

SMILES	Diaphorase act	FLuc inh counter	G6PDH counter	FLuc act counter	Diaph inh CS
Cc1ccccc1/C(N)=N/OC(=O)/C=C/c1ccccc1	-	56	-	-	-
O=C(NCC1CCCO1)C1CC(c2ccccc2Cl)=NO1 (configuration not stated)	-	-	-	-	-
COc1cc(CNCC2CCCO2)ccc1OCC(N)=O (configuration not stated)	-	-	-	-	-
O=C(CCCCCNc1nc(=S)[nH]c2ccccc12)NCCC1=CCCCC1	-	-	-	-	-
CCn1ncc(/C=C2/SC(=S)NC2=O)c1C	-	-	-	-	-
S=C(c1ccc(-c2cccc(Cl)c2)o1)N1CCCCC1	-	54	-	-	-
O=C(NC(=S)Nc1cccc(NC(=S)NC(=O)c2ccco2)n1)c1ccco1	-	-	-	-	-
O=C(Nc1ccc(-c2nc3ccccc3o2)cc1)C1CCCO1 (configuration not stated)	-	78	-	-	-
CCOC(=O)c1ccc2nc(NC(=O)c3cccs3)sc2c1	-	-	-	-	-
Cc1cc(C(=O)CSc2ncccn2)c(C)n1Cc1ccco1	-	64	-	-	-
N#Cc1sc2nc3c(c(-c4ccco4)c2c1N)CCCC3	-	-	-	-	52
COc1ccc(-c2cc(C(=O)O)nc3ccc4ccccc4c23)cc1OC	-	65	-	-	-
CCOc1ncccc1C(=O)OCC(=O)N(CC(C)C)C1CCS(=O)(=O)C1 (configuration not stated)	-	-	-	-	-
CC(C)C(=O)NC(=S)/C=C1/N(C)c2ccccc2C1(C)C	-	-	-	-	-
CCn1c(C)nc2cc(C(=O)NNC(=S)NC(=O)c3ccc(OC)cc3)ccc21	-	-	-	-	57
O=C1N/C(=C/c2ccc(N3CCOCC3)cc2)C(=O)N1Cc1ccc(F)cc1	-	-	-	-	-
Cc1cc2nc3c(=O)[nH]c(=O)[nH]c3nc2c([N+](=O)[O-])c1N	-	-	-	-	65
O=C1S/C(=C/c2ccc(N3CCOCC3)o2)C(=O)N1Cc1ccc(F)cc1	-	-	-	-	-
Cc1ccc(-n2c(O)c(C=Nc3ccccc3-c3n[nH]c(=S)[nH]c3=O)c3ccccc3c2=O)cc1C	-	-	-	-	75.5
O=C(Nc1ccc(Cl)cc1F)C1CC1	-	-	-	-	-
COC(=O)c1sc(S(=O)(=O)NCCC(=O)O)c(C(=O)OC)c1C	-	-	-	-	-
CC(NC(=O)c1sc2ccccc2c1Cl)C1CCCO1 (configuration not stated)	-	63	-	-	-
COc1ccc(CN(C)CC(=O)NC2CCCc3ccccc32)cc1OC (configuration not stated)	-	-	-	-	-
CC(C)(C)C(=O)CSc1nc(N)cc(=O)[nH]1	-	-	-	-	-
O=C(/C=C/Nc1ccccc1C(=O)O)c1cccs1	-	65	-	-	-
SMILES	Diaphorase act	FLuc inh counter	G6PDH counter	FLuc act counter	Diaph inh CS
O=C(O)c1cccc(-n2cccc2/C=C2/NC(=O)N(c3ccc(Cl)cc3)C2=O)c1	-	-	-	-	62.4
CC1=NN(C(=O)c2cccc(Cn3nc(C)c([N+](=O)[O-])c3C)c2)C(O)(C(F)(F)F)C1 (configuration not stated)	-	-	-	-	-
COc1ccc(N2CSC3=C(C#N)C(c4cccc(OC)c4OC)CC(=O)N3C2)cc1 (configuration not stated)	-	-	-	-	-
COc1cc(/C=C2\SC(=O)N(c3ccc(Cl)cc3)C2=O)cc([N+](=O)[O-])c1O	-	-	-	-	82
O=C(Nc1ccc(-c2nc3cccnc3s2)cc1)C1CCCO1 (configuration not stated)	-	91	-	-	-
Cc1[nH]c2ccccc2c1C(=O)CSC(=S)N1CCCCC1	-	55	-	-	-
O=C(CSc1nnc(CCCN2C(=O)c3cccc4cccc(c34)C2=O)n1-c1ccccc1)NCCCN1CCOCC1	-	-	-	-	55
COc1ccc(N=c2oc3c(OC)cccc3cc2C(=O)NCc2ccco2)cc1OC	-	-	-	-	-
Cc1cccc(/C(N)=N/OC(=O)c2ccc(Br)o2)c1	-	67	-	-	-
O=C(Cn1ccc(C(F)(F)F)n1)Nc1cccc(S(=O)(=O)N2CCCCC2)c1	-	-	-	-	-
Cc1cccc(Nc2nc(-c3cccs3)cs2)n1	-	-	-	-	-
COc1ccc(N2C3=C(CC4=C2CCCC4=O)C(=O)CCC3)cc1	-	-	-	-	64
